# T cruzi repl: inhibitors of intracellular T. cruzi growth, primary screen, luminescence, NIH3T3 host cells; T. cruzi beta-gal in NIH3T3, 90 h; AID 1885, 2009; inhibition, % (test concentration not listed); actives 1.4% (n = 300,000);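 active = mean inhibition across valid replicates above about 55%, limit read from the data; inconclusive = mean below that limit but half or more replicates reach it; inactive = mean below it, under half of replicates reach it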;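 note: signal also drops with host cell toxicity which is not excluded here; 0% = plate median of DMSO wells and 100% = zero luminescence signal; higher percent means less beta-gal luminescence so fewer parasites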
#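 System: NIH/3T3 fibroblasts plus reporter T. cruzi. Medium: DMEM plus 2% FBS. Probe or stimulus: 5000 reporter trypomastigotes per well. Compound: single 50 nL compound addition per well in DMSO. Incubation: co-culture of at least 90 h after 3 h attachment. Detection: GalScreen β-gal luminescence, detergent lysis, 60 min. Evaluation: parasite load inhibition, %.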
# PolyA inhibitor: polyadenylation inhibitors in yeast reporter cells, primary screen, luminescence, S. cerevisiae; activity score, % at 12 µM; S. cerevisiae SKY197-pL101 polyadenylation reporter, beta-gal luminescence; efflux-impaired pdr1/pdr3 knockout yeast; score 100 = 6 SD above DMSO; AID 1875, 2009; actives 0.02% (n = 300,000);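 active = lowest replicate activity score at least 50, where 100 means six control SD above control mean; inconclusive = lowest score under 50 but half or more replicates reach 50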;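 note: yeast exposed to compound for 9 h at 30 °C; higher score means more reporter readthrough which indicates perturbed polyadenylation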
# NALP1 yeast inh: NALP1 inflammasome inhibitors in reconstituted yeast, colorimetric, S. cerevisiae, triplicate retest. S. cerevisiae NALP1/ASC/caspase-1 growth, X-gal OD620, 72 h. inhibition, % at 10 µM. actives 0.61% (n = 280,000). AID 2071, 2009; in the data active = inhibition mostly above about 24%, no sharp cut-off; inactive = mostly below about 32%
# Lmaj promast: Leishmania major promastigote growth inhibition, primary screen. Leishmania major promastigotes, resazurin fluorescence viability. inhibition, % at 10 µM. actives 9% (n = 200,000); in the data active = inhibition above about 50%;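 note: promastigotes grown with compound for 44 hours at 28 °C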
# NLRP3 yeast inh: NALP3 inflammasome inhibitors in reconstituted yeast, primary screen, luminescence, uHTS. inhibition, % at 10 µM. Yeast reconstituted NLRP3/ASC/caspase-1, beta-gal luminescence, 24 h. AID 2825, 2010. actives 0.39% (n = 330,000);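 active = inhibition of 50% or more; inactive = inhibition below 50%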;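 note: plate controls were induced DMSO wells for no effect and uninduced yeast grown without galactose for full effect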
# Calb FLC: C. albicans growth inhibition with fluconazole, primary screen, CaCi-2 strain, Alamar Blue fluorescence; C. albicans CaCi-2 + fluconazole, 48 h; growth inhibition, % (test concentration not listed); actives 0.57% (n = 300,000); AID 1979, 2009;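 active = growth inhibition above about 58% in most replicates, limit read from the data, passing the limit was not always enough; inconclusive = exactly half the replicates above a set limit; inactive = most replicates below a set limit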;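 note: all wells also contain fluconazole at 8 µg/ml as a sub-toxic cotreatment; 0% = median of DMSO wells and 100% = median of geldanamycin control wells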
# * hit, by the source's call; ? = inconclusive; · = no result shown. This excerpt belongs to a sample that is enriched for hits.
SMILES,T cruzi repl,PolyA inhibitor,NALP1 yeast inh,Lmaj promast,NLRP3 yeast inh,Calb FLC
O=C(CNCc1ccc(Cl)cc1)Nc1ccc2c(c1)OCCO2,-8.3,-9.1,5.4,-10.5,27.9,-8.5
CCC1Sc2ccccc2N(CC(=O)NCCC2=CCCCC2)C1=O (stereo not given),19.4,-4.2,42.6*,1.4,14.2,-1.0
CC1CCCCN1C(=O)CCNS(=O)(=O)c1ccc2c(c1)c(=O)n(C)c(=O)n2C (stereo not given),-1.4,28.4,18.2,·,3.2,4.3
CCC(Sc1nc2ccc(N)cc2s1)C(=O)Nc1nccs1 (stereo not given),-1.4,13.2,13.0,54.8*,18.7,-39.0
CC(=O)NC(NC(=S)Nc1ccc(S(N)(=O)=O)cc1)C(Cl)(Cl)Cl (stereo not given),-14.2,5.5,-22.8,·,-1.8,0.6
CC(C)CN1CCC(C(=O)N2CCN(c3ccccc3F)CC2)CC1,11.3,-3.5,25.3,81.9*,7.7,-19.5
Cn1c(N)c(C(=O)c2cc(-c3ccccn3)nc3ccccc23)c(=O)[nH]c1=O,-14.2,8.4,10.7,-2.2,9.5,-10.6
CC1CC(C)CN(S(=O)(=O)c2ccc(NC(=O)c3ccc(=O)[nH]c3)cc2)C1 (stereo not given),·,·,·,·,18.7,·
COc1cc(C(=O)COC(=O)c2cnc(C)cn2)ccc1OC(F)F,-7.2,15.8,9.8,·,14.6,5.3
O=C(c1ccc(CS(=O)(=O)c2ccc(Br)cc2)o1)N1CCN(C2CCCCC2)CC1,51.1,-13.2,8.3,99.3*,18.5,-2.6
Cc1c(Cl)c(C(=O)NNC(=S)Nc2ccc(F)cc2)nn1C,-4.8,10.5,3.8,-4.1,10.8,-27.9
Cc1ccc(C(=O)CCC(=O)Nc2cc(C)ccn2)cc1,·,·,·,·,18.1,·
CCCCCCCCCCOC(=O)Cn1c(COc2ccccc2C)[n+](C)c2ccccc21,65.2*,4.2,1.0,·,30.3,?
COC(=O)c1cc(=O)n(Cc2ccc(OC)c(OC)c2)c(=Nc2ccc(F)cc2)s1,47.0,7.1,40.3*,6.8,28.8,9.6
N#C/C(=C\c1cccc(O)c1)c1nc2ccccc2o1,-18.4,-12.1,-6.9,·,18.6,-8.0
Cc1ccc(OCCCCNC2CCCCC2)c(C)c1,54.7*,-5.7,44.4*,93.8*,23.9,-47.7
Cc1nn2c(N3CCCC3)cc(C(C)C)nc2c1-c1ccccc1,15.7,-20.5,-26.7,86.7*,22.2,-7.8
CCC(C)NCCOc1ccccc1C (stereo not given),5.5,19.9,-13.0,18.4,-8.2,-2.0
Cc1ccc2[nH]c3nc(N/N=C/c4cccc(O)c4)nnc3c2c1,-18.0,20.9,9.9,·,9.0,4.3
COc1ccc(/C=C2\C(=O)N(Cc3ccc(F)cc3)CC(=O)N2Cc2ccccc2)cc1,2.4,11.4,38.7,95.3*,23.5,25.5
COc1nc(Nc2ccc([N+](=O)[O-])cc2)nc(NC(C)C)n1,9.5,-25.8,18.0,97.5*,-3.4,2.4
CC1CC(C)CN(C(=O)COC(=O)CN2C(=O)c3ccccc3C2=O)C1 (stereo not given),·,·,·,·,4.9,·
Cc1ccc(S(C)(=O)=O)cc1C(=O)OCC(=O)N1CCCC1=O,·,·,·,·,5.4,·
Cc1cc(Oc2nc3c(C)cccn3c(=O)c2/C=C(\C#N)S(=O)(=O)c2ccc(Cl)cc2)ccc1Cl,-12.5,-0.2,39.5,79.6*,10.9,-4.6
Cc1cc(C)n2nc(CC#N)c(C#N)c2n1,-8.2,8.7,-12.7,-6.6,21.8,-4.4
SMILES,T cruzi repl,PolyA inhibitor,NALP1 yeast inh,Lmaj promast,NLRP3 yeast inh,Calb FLC
CCN(CC)C(=O)c1ccc(COc2ccccc2Br)o1,2.4,-0.6,16.4,87.7*,16.9,5.0
O=C(Oc1ccc(Cl)c2cccnc12)c1ccco1,-11.1,5.0,-10.5,98.8*,17.9,-3.5
Cc1ccc(OCCCNC2CCCC2)cc1,24.8,7.5,35.0,8.2,7.2,0.4
Cc1ccc(C=Nc2ccc(N(C)C)cc2)o1,61.0*,-35.3,-4.0,80.2*,28.7,1.7
COc1ccccc1/C=C(/C(=O)OCC(=O)NCc1ccccc1)c1ccccc1,32.4,-4.4,28.9,62.0*,7.6,-11.7
CCOc1ccc(NC(=O)CN(C)C(=O)c2cn(-c3ccccc3)nc2-c2cccs2)cc1OCC,22.3,5.5,14.4,·,2.8,2.1
COc1ccc(Cn2c(-c3ccc(C)cc3)nc3c(c(=O)c4ccccc4n3C)c2=O)cc1,51.3,0.4,26.8,87.6*,20.1,18.9

# Screening results deposited in PubChem BioAssay by several laboratories.
